LEDGF integ inh: blocks HIV-1 LEDGF/p75-dependent DNA integration. inhibition, % at 3.7 µM. hit rate 0.64% among 370,000. TR-FRET IN-LEDGF/p75 DNA integration, Eu/Cy5;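 active means inhibition above the screen-wide mean plus 3 SD, cut at about 13% in these data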;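 further: signal is the Cy5 over europium emission ratio at 671 and 618 nm; 0% = plate median of compound wells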
NSD2 HMT inh: inhibitors of human histone methyltransferase NSD2; hit rate 0.54% among 310,000; inhibition, % at 12.5 µM; NSD2 peptide methylation, AlphaScreen, 120 min; O96028; in the data active means inhibition above about 50%
Target sequence (O96028 whole entry, looked up): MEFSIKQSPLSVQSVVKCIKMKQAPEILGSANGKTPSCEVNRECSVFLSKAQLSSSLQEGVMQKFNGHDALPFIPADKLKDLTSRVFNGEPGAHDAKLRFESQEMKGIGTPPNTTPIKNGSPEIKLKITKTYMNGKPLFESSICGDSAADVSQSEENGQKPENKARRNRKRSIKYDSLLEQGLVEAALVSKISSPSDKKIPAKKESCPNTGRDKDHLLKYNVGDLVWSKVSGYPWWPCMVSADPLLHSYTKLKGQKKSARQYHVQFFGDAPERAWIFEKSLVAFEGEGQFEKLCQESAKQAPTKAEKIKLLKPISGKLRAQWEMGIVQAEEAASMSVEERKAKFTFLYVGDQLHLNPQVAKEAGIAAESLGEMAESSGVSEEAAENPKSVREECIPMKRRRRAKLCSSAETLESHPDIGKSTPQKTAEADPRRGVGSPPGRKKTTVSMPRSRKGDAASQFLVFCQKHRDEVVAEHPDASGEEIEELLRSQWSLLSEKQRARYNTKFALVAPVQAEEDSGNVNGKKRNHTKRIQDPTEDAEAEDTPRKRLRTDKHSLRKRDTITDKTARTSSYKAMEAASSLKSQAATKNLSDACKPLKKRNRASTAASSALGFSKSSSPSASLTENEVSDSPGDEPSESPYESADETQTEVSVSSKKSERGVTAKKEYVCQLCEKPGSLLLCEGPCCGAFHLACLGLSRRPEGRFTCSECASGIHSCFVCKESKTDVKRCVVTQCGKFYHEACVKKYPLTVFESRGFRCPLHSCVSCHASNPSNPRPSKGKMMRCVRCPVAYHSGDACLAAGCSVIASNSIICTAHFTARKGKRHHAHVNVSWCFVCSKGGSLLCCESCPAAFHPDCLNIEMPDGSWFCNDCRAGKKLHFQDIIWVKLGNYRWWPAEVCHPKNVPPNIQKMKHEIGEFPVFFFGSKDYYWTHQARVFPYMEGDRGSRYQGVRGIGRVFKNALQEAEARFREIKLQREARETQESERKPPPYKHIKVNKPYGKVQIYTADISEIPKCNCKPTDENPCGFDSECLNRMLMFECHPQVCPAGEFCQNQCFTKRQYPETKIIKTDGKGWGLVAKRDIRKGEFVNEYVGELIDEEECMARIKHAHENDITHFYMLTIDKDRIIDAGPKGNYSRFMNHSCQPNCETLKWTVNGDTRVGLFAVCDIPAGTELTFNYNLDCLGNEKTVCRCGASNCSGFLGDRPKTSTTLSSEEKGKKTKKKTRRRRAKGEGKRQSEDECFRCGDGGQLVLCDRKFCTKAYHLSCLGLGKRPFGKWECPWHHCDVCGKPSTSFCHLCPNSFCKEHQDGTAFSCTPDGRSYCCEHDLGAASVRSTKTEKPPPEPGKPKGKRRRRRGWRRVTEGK
CASP6 VEID inh: inhibitors of human caspase-6; P55212; purified caspase-6, Z-VEID-R110 cleavage fluorescence; inhibition, % at 12.5 µM; hit rate 0.53% among 350,000;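 active means mean inhibition across replicates at least about 35%, with every replicate also reaching that limit, limit read from the data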;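 further: 0% = median of neutral control wells and 100% = no fluorescence left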
TDP2 inh: blocks human TDP2 phosphodiesterase activity. O95551. recombinant TDP2, T5PNP hydrolysis, p-nitrophenol absorbance 415 nm. inhibition, % at 12.8 µM. hit rate 0.34% among 370,000. AID 720702;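 active means inhibition above the mean of all tested compounds plus 3 SD, set per campaign, cut at about 25% in these data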;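 further: 0% = DMSO with enzyme and 100% = buffer with substrate but no TDP2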
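System – recombinant human TDP2 · Amount – 120 nM TDP2 per well · Buffer or medium – Mg2+-containing Tris-HCl buffer, pH 7.5 · Reagent – T5PNP substrate, 5 mM · Dosing – 12.8 µM single point, 1% DMSO · Incubation – 2 h at 37 °C · Measured by – epi absorbance · Read-out basis – percent inhibition · Benchmarks – high control without enzyme, low control DMSO plus TDP2 · Repeats – singlicate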
UHRF1 MBD2 ctr: UHRF1 methyl-DNA binding inhibition; Q96T88; UHRF1 binding to methylated oligo, TR-FRET; inhibition, % at 4.4 µM; hit rate 0.75% among 370,000; in the data active means inhibition above about 21%;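 further: UHRF1 SRA domain binding a hemimethylated CpG hairpin DNA probe; 0% = median of test compound wells and 100% = reference inhibitor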
MBD2 DNA inh: MBD2-methylated oligo binding inhibition; Q9UBB5; TR-FRET, MBD2 binding to methylated oligonucleotide; inhibition, % at 4.4 µM; hit rate 0.31% among 370,000; in the data active means inhibition above about 13%
Numbers without * were called inactive; x = not tested or not shown. Compounds with a hit are over-represented: about 1.8% of the library has one in this group of screens.

SMILES | LEDGF integ inh | NSD2 HMT inh | CASP6 VEID inh | TDP2 inh | UHRF1 MBD2 ctr | MBD2 DNA inh
CN(C)CCCOc1ccc2c(c1)Sc1ccccc1CC2=O | -2 | 29 | x | 2 | -2 | -3
CC(C)Cc1ccc(CN2C(C)C(=O)N(Cc3cn(Cc4ccco4)nn3)CCS2(=O)=O)cc1 (centres undefined) | 8 | x | 46* | -11 | -3 | 4
CC(Oc1ccccc1)C(=O)Nc1cccc(NC(=O)c2ccco2)c1 (centres undefined) | 3 | 7 | 39* | -15 | 4 | -7
CCCCOc1ccc(-c2nnc(N)s2)cc1 | 5 | 0 | -3 | -6 | -3 | -1
CC1CCc2nc3ccc(S(=O)(=O)N4CCC(C(=O)NCc5ccccc5Cl)CC4)cc3c(C(=O)O)c2C1 (centres undefined) | 5 | 1 | 45* | 6 | -2 | -7
O=C(N[C@@H]1CC[C@H](CCn2cc(Cc3ccccc3)nn2)O[C@H]1CO)c1ccccn1 | x | x | 1 | x | x | x
O=C(Nc1cc(F)ccc1F)N[C@@H]1CC[C@H](CCn2cc(C3CCCC3)nn2)O[C@@H]1CO | x | x | 2 | x | x | x
CC(C)NC(=O)N[C@H]1CC[C@@H](CCNS(=O)(=O)c2ccc(F)cc2)O[C@@H]1CO | x | x | 1 | x | x | x
O=C1N=C(N2CCCC2C(=O)O)S/C1=C\c1ccco1 (centres undefined) | 27* | 6 | 9 | 10 | 16 | -4
CN1CCN(C(=O)C[C@@H]2CC[C@H]3[C@@H](COC[C@@H](O)CN3C(=O)Cc3ccccc3)O2)CC1 | x | x | -13 | x | x | x
Cc1ccc(OCC(=O)NNC(=O)CCC(=O)Nc2ccc(C)cc2C)cc1 | -3 | 7 | x | -4 | -2 | 5
CCCCSc1nc2[nH]ncc2c(=O)[nH]1 | 1 | 1 | -1 | -2 | 68* | -6
COc1ccc(-n2nnnc2C(c2cc3ccccc3o2)N2CCN(C/C=C/c3ccccc3)CC2)cc1 (centres undefined) | 10 | x | -5 | -11 | 23* | 5
CCN(CC)c1ccc2c(-c3ccc(S(=O)(=O)O)cc3S(=O)(=O)[O-])c3ccc(=[N+](CC)CC)cc-3oc2c1 | x | 61* | -40 | x | x | x
O=[N+]([O-])c1cc(F)c2cccnc2c1O | -4 | 11 | 92* | 6 | -8 | -12
Cc1cccc(C)c1NC(=O)C1(NC(=O)Cn2cccc([N+](=O)[O-])c2=O)CCCCC1 | -3 | -2 | -1 | -3 | 24* | 3
C[C@H]1CN([C@@H](C)CO)C(=O)c2cc(NC(=O)Cc3cn(C)c4ccccc34)ccc2O[C@@H]1CN(C)CC1CC1 | x | x | -2 | x | x | x
COc1cccc(S(=O)(=O)N(C)C[C@H]2Oc3ncc(-c4cccc(C(=O)N(C)C)c4)cc3C(=O)N([C@@H](C)CO)C[C@H]2C)c1 | x | x | -1 | x | x | x
O=C(NCc1ccccc1)[C@@H]1[C@@H](CO)[C@@H]2Cn3c(ccc(-c4cccc(F)c4)c3=O)[C@H]1N2 | x | x | -1 | x | x | x
COC(=O)c1cnc(N)s1 | 3 | -8 | 0 | 7 | 23* | 5
COc1cc2c(cc1OC)[C@H](Cc1ccc(O)cc1)NCC2 | 2 | x | 1 | -7 | 1 | 1
COc1ccccc1-c1ccc(SCC(=O)NC2CCCCC2)nn1 | -1 | -4 | 1 | 5 | -2 | -1
O=C(O)c1cccc(N2C(=O)C3CC=C(Cl)CC3C2=O)c1 (centres undefined) | -1 | x | 67* | 2 | 1 | -5
Cc1cccc(Nc2nc(N)c([N+](=O)[O-])c(NCc3ccco3)n2)c1 | 5 | 0 | 2 | -9 | -3 | -10
COCCNC(=S)Nc1ccc(S(=O)(=O)Nc2cnc3ccccc3n2)cc1 | -2 | -3 | 0 | -3 | 37* | 1
SMILES | LEDGF integ inh | NSD2 HMT inh | CASP6 VEID inh | TDP2 inh | UHRF1 MBD2 ctr | MBD2 DNA inh
CCC(=O)N1CCC1(C)C(=O)Nc1cccc2cccnc12 (centres undefined) | -1 | 1 | 78* | 3 | -2 | -8
C[C@H](NC(=O)C[C@H]1C[C@@H]2c3cc(NC(=O)Cc4ccncc4)ccc3O[C@@H]2[C@@H](CO)O1)c1ccccc1 | x | x | -1 | x | x | x
C[C@@H]1CN([C@H](C)CO)C(=O)Cc2cc(NS(=O)(=O)c3ccc(Cl)cc3)ccc2O[C@H]1CN(C)C(=O)Nc1ccccc1 | x | x | -2 | x | x | x
O=C(C[C@H]1CC[C@H]2[C@@H](COC[C@H](O)CN2C(=O)Nc2ccc(F)cc2)O1)NCCCN1CCOCC1 | x | x | -1 | x | x | x
Cc1ccc(-c2cn3cccnc3n2)cc1 | 0 | 1 | -1 | -5 | 0 | 5
CC(=O)C1C(c2ccc(C)cc2)c2c(n[nH]c2C)CC1(C)O (centres undefined) | 2 | -2 | x | 4 | 23* | 7
N/C(=N\OC(=O)Cc1cccs1)c1ccccc1 | -2 | -1 | x | 7 | 21* | 9
CCCCN1C(=O)C(=O)NC[C@@H]1CC1CCCCC1 | 6 | -1 | -2 | -4 | 48* | 10
Cc1nnc(SCC(C)C)[nH]c1=O | 2 | 5 | x | 7 | 22* | -5
CCOC(=O)c1ccc(-n2[nH]c(-c3ccccc3)cc2=O)cc1 | 6 | x | x | 35* | 13 | 1
Cc1cc(N2CCCC2)nc2ccc(NC(=S)NCCCN3CCC(C)CC3)cc12 | 0 | x | -47 | 0 | 22* | 8
COC(=O)c1ccc(-c2ccc(/C=N/NC(=O)Cc3nnc(N)s3)o2)cc1 | -5 | 2 | 1 | -10 | 32* | -1
O=C(NC1CCN(S(=O)(=O)c2ccc(Cl)cc2)CC1)c1cccnc1 | 0 | 28 | 0 | 2 | 31* | 10
CCCNC(=O)[C@@H]1[C@@H](CO)[C@@H]2Cn3c(ccc(/C=C/c4ccccc4)c3=O)[C@H]1N2C(=O)c1cccnc1 | x | x | -2 | x | x | x
COc1ccccc1C(=O)Nc1ccc2c(c1)OC[C@H](C)NC[C@H](C)[C@H](OC)CN(C)C2=O | x | x | 0 | x | x | x
CCCOC(=O)C1=C(C)N(C)C(=O)NC1c1cc2c(cc1[N+](=O)[O-])OCO2 (centres undefined) | 3 | 12 | 18 | 10 | 8 | 10
CN(CC(=O)Nc1ccc(F)c(F)c1F)C(=O)CCc1nc2sc3c(c2c(=O)[nH]1)CCCC3 | 2 | 1 | 42* | -5 | 9 | -3
Cc1ccc2nc(-c3cccc(Br)c3)c(CC3CCCCC3)n2c1 | -1 | x | -3 | 7 | 21* | 6
O=C(NCCCO)c1cc([N+](=O)[O-])cc2c1C=Cc1ccccc1O2 | 0 | 5 | 89* | -16 | 12 | 3
O=C(OCC(=O)N1N=C(c2ccc(Cl)cc2)CC1c1ccco1)c1cncc(Br)c1 (centres undefined) | 2 | 1 | 41* | 4 | -4 | -5
CC(=O)/C(N=Nc1c(C)n(C)n(-c2ccccc2)c1=O)=C(\C)O | 5 | -7 | 11 | -3 | -6 | -10
O=C(C[C@@H]1C=C[C@@H](NS(=O)(=O)c2ccc(F)cc2)[C@H](CO)O1)NCCN1CCCCC1 | x | x | 0 | x | x | x
CS(=O)(=O)N1N=C(c2ccco2)CC1c1ccco1 (centres undefined) | 9 | 5 | 62* | -3 | -1 | -4
c1ccc2c(c1)OCCOCCOc1ccccc1OCCOCCO2 | 0 | -4 | 1 | 0 | 0 | 2
COc1ccc(NC(=O)CSc2nnc(-c3ccco3)c(-c3ccco3)n2)cc1OC | 1 | 3 | x | 3 | -7 | -4
